Most compounds without a hit are left out; they make up all but 2.1% or so of the library.
Xi reactivation = activators of X-chromosome reactivation in mouse fibroblasts; XiGFP mouse fibroblasts, % GFP-positive cells imaging, 3 d; cells co-treated with 5-aza-dC sensitizer; scaled so ellipticine positive control = 100%; activation, % at 7.58 µM; 360,000 compounds, 0.055% hits; AID 743238;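 active = mean normalized replicate activation at least 10% and every replicate at or above 10%; inconclusive = only one of the two criteria met; inactive = mean below 10% and not all replicates reach 10%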;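 note: 0% = median of on-plate neutral control wells and 100% = ellipticine 6 µM median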
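System: SV40-immortalized XiGFP fibroblast cells, line 68-5-11 / Incubation: 3-day compound exposure, then 15 min fixation at room temperature / Compound: single concentration per compound, delivered by pin transfer / Buffer or medium: DMEM plus 5-aza-dC sensitizer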
Cneo AK release = Cryptococcus neoformans lysis via adenylate kinase release; 360,000 compounds, 0.2% hits; C. neoformans lysis, adenylate kinase release luminescence, 4 h; normalised: neutral wells 0, clomiphene wells 100; AID 651654; lysis activity, % at 15 µM;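 active = mean lysis activity across replicates of at least 80%, whatever share of replicates individually reach that level; inactive = mean lysis activity below 80%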
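Assay system: Cryptococcus neoformans yeast cells / Dosing: single-point compound dose / Timing: 4 h at 37 °C static, read 1 h later / Measured by: luminescence of released adenylate kinase using an AK detection reagent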
Statin myotox sup = suppressors of simvastatin-induced myotoxicity in C2C12 myotubes. ATP luminescence, 48 h; scaled: DMSO 0, geranylgeraniol control 100. rescue of ATP level, % at 7.49 µM. 330,000 compounds, 0.78% hits;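 active = mean ATP rescue above about 67%, or every replicate alone reaching that limit, limit read from the data, passing the limit was not always enough; inconclusive = no clear call, values can overlap the other calls; inactive = mean under the limit and some replicate under it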;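 note: myotubes were challenged with 10 µM simvastatin during compound exposure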
DENV2 CPE = protects cells from dengue virus 2 cytopathic effect | DENV2-infected cells, cytopathic effect rescue, plate reader | CPE inhibition, % at 9.99 µM | 350,000 compounds, 1.7% hits | AID 651640; in the data active = CPE inhibition above about 20%, passing the limit was not always enough; inconclusive = no clear call, values can overlap the other calls; tested in BHK-21 cells;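 note: 0% = median of neutral control wells and 100% = median of positive control wells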
Numbers without * were called inactive; ? = inconclusive; . = not tested or not shown.

SMILES	Xi reactivation	Cneo AK release	Statin myotox sup	DENV2 CPE
CO[C@@H]1CN(C)C(=O)c2ccc(NC(=O)Nc3cccc(Cl)c3)cc2OC[C@H](C)N(C(=O)Nc2c(C)noc2C)C[C@H]1C	?	.	.	30.6*
C[C@@H]1CN([C@@H](C)CO)C(=O)Cc2cc(NC(=O)Nc3cccc4ccccc34)ccc2O[C@@H]1CN(C)Cc1ccc(C(=O)O)cc1	-0.6	114.7*	6.3	48.9*
CC(C)(C)CN1C(=O)C(=O)NC[C@@H]1CC1CCCCC1	0.1	.	.	-3.2
Cc1ccc(S(=O)(=O)c2nnn3c2nc(N2CCOCC2)c2ccccc23)cc1C	0.1	-4.8	25.4	25.0*
Cc1cccnc1NC(=O)c1cccc(S(=O)(=O)N2CCCC2)c1	0.3	-0.7	1.0	31.2*
C[C@@H]1CN([C@H](C)CO)S(=O)(=O)c2ccc(C#Cc3ccccn3)cc2O[C@H]1CN(C)Cc1ccccc1	0.0	91.5*	-25.8	.
C[C@@H]1CN([C@H](C)CO)C(=O)c2cc(NC(=O)Nc3ccc(F)cc3)ccc2O[C@@H]1CN(C)S(C)(=O)=O	-0.3	2.0	-3.0	4.9
CO[C@H]1CC[C@@H]2CCOc3c(C#N)cccc3C(=O)N(C)C[C@@H](OC)[C@@H](C)C(=O)N(C)C[C@@H]1O2	0.2	84.8*	24.2	0.8
C[C@@H]1CCCCO[C@H](CN(C)C(=O)CCC(F)(F)F)[C@@H](C)CN([C@H](C)CO)C(=O)c2cc(NS(=O)(=O)c3ccccc3)ccc2O1	-0.1	3.7	.	?
COc1ccc(-c2ccccc2[C@@H]2[C@H](C#N)N(C(=O)C3CC3)[C@H]2CO)cc1	0.2	.	.	45.0*
CC1=C(C(=O)OC2CCCC2)C(c2ccc(C)o2)C2=C(CC(c3cccs3)CC2=O)N1 (stereo unspecified)	.	-10.1	101.6*	.
CNC[C@@H]1Oc2ncc(C3=CCCC3)cc2C(=O)N([C@H](C)CO)C[C@@H]1C	-0.6	.	-2.3	.
C[C@H](CO)N1C[C@H](C)[C@H](CN(C)Cc2ccc3c(c2)OCCN3C)OCc2ccccc2-c2c(n(C)c3ccccc23)C1=O	-1.2	.	.	-2.7
COc1ccc(-c2nnn(Cc3ccccc3)n2)cc1OC	0.0	-2.1	8.1	9.7
CC(C)C#Cc1ccc([C@H]2[C@H](C#N)N(C(=O)C3CCC3)[C@H]2CO)cc1	0.0	1.3	23.9	57.1*
COc1ccc(CN2CCN(C(=O)c3cccc4ccccc34)CC2)cc1Br	0.1	-0.9	-5.8	-0.9
CCOC(=O)N1CCN(C(=O)C(C)N(c2ccccc2)S(C)(=O)=O)CC1 (stereo unspecified)	0.1	.	.	-3.3
COc1ccc(NC(=O)Nc2ccc3c(c2)C(=O)N([C@H](C)CO)C[C@H](C)[C@H](CN(C)Cc2ccccc2)OCCCC[C@@H](C)O3)cc1	0.1	3.3	.	26.3*
O=C(NCc1ccco1)C1(S(=O)(=O)c2ccccc2)CC=CC1	0.6	-9.0	7.1	40.6*
N#Cc1nc(-c2ccco2)oc1NCCCn1ccnc1	.	.	129.3*	.
CC(C)NC(=O)Nc1cccc2c1O[C@@H](CN(C)C(=O)Nc1ccccc1)[C@H](C)CN([C@H](C)CO)C2=O	0.2	-4.0	-38.4	0.0
CCc1nc(SCC(=O)Nc2cc(C)on2)c2c(C)c(C)sc2n1	.	-0.8	130.2*	.
Cc1occc1C(=O)N1CCCC(N2CCN(c3ccccc3F)CC2)C1 (stereo unspecified)	0.0	-0.4	2.6	26.3*
COc1ccc(Cc2nnc(NC(=O)c3ccccc3F)s2)cc1OC	0.0	0.3	15.7	-3.2
COc1ccc(C#Cc2ccc3c(c2)O[C@@H](CN(C)C(=O)CN2CCOCC2)[C@@H](C)CN([C@H](C)CO)S3(=O)=O)cc1	0.6	10.6	19.2	15.5
SMILES	Xi reactivation	Cneo AK release	Statin myotox sup	DENV2 CPE
CC(C)NC(=O)Nc1ccc2c(c1)CC(=O)N([C@H](C)CO)C[C@H](C)[C@H](CN(C)S(=O)(=O)c1ccc(F)cc1)O2	0.0	3.3	-12.8	0.3
CN(C)c1ccc2c(c1)[C@H]1C[C@H](CC(=O)NCc3ccc(-c4ccccc4)cc3)O[C@@H](CO)[C@H]1O2	0.0	-1.3	11.6	6.9
CCOC(=O)C1=CN(Cc2cccc(I)c2)S(=O)(=O)N(C)C1C (stereo unspecified)	0.2	-2.8	13.8	-14.1
CC(C)NC(=O)Nc1ccc2c(c1)C(=O)N(C)C[C@@H](C)[C@H](CN(C)C(=O)NC(C)C)O2	0.3	.	.	.
O=C(Nc1nnc(Cc2ccccc2F)s1)Nc1ccccc1F	0.1	-0.8	-1.6	-0.4
COC(=O)c1ccc2nc(C3CCCCC3)c(Cc3ccccc3OC)n2c1	0.3	.	.	20.3*
O=C(N/N=C1\CC2CC=CC12)c1ccccc1Cl (stereo unspecified)	0.0	-1.4	0.0	-4.1
C[C@H]1CCCCO[C@H](CN(C)Cc2ccccc2)[C@@H](C)CN([C@@H](C)CO)C(=O)c2cc(NC(=O)Nc3ccc(C(F)(F)F)cc3)ccc2O1	0.4	-15.3	.	39.4*
CO[C@H]1CN(C)C(=O)c2ccc(NC(=O)Nc3cccc(F)c3)cc2OC[C@H](C)N(C(=O)Nc2c(C)noc2C)C[C@H]1C	-0.1	-2.5	-2.4	6.1
CCCNC(=O)C[C@H]1CC[C@@H]2[C@H](COc3ccc(NC(=O)NCC)cc3C(=O)N2C)O1	0.3	2.3	31.4	-7.7
Nc1sc(Cc2ccccc2)cc1C(=O)c1c(-c2ccccc2)[nH]c2ccccc12	0.2	.	.	83.6*
N#C[C@@H]1[C@H](c2ccc(-c3ccccc3F)cc2)[C@@H](CO)N1C(=O)C1CC1	-0.1	3.6	5.6	37.1*
C[C@H](CO)N1C[C@H](C)[C@H](CN(C)C(=O)Nc2ccc(C(F)(F)F)cc2)OCCCC[C@H](C)Oc2ccc(NC(=O)c3ccccc3)cc2C1=O	-1.0	1.0	112.1*	3.3
CC(=O)N(C)C[C@H]1Oc2ncc(C#CC(C)(C)O)cc2C(=O)N([C@@H](C)CO)C[C@@H]1C	-0.9	-4.3	-1.8	30.1*
CO[C@@H]1CN(C)C(=O)c2cc(NS(=O)(=O)c3ccccc3)ccc2OC[C@@H](C)N(Cc2cccnc2)C[C@H]1C	0.2	59.3	13.3	1.3
CCC(=O)Nc1ccc2c(c1)OC[C@@H](C)N(CC1CCCCC1)C[C@H](C)[C@H](OC)CN(C)C2=O	-0.4	.	-6.6	.
O=C(NCc1ccncc1)Nc1ccccc1Cl	.	19.9	116.3*	.
CC(C)C(OC(=O)CCC(=O)Nc1nccs1)C(=O)NC1CCCCC1 (stereo unspecified)	0.0	-1.2	99.4*	1.0

High-throughput results as filed in PubChem.
